From ChEMBL document CHEMBL1153087, “Synthesis of 4-thiophen-2'-yl-1,4-dihydropyridines as potentiators of the CFTR chloride channel” (Bioorg Med Chem, 2009)
Activity calls are given as the source filed them. No cut-off for these calls is given here.

test system: FRT; experiment: Potentiation of CFTR deltaF508 mutant expressed in FRT cells coexpressing halide sensitive YFP-H148Q/I152L mutant protein assessed as channel activation by iodide influx assay; format: cell-based
Method in brief: (§1)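 FRT cells stably co-expressing ΔF508-CFTR and YFP-H148Q/I152L, held 20–24 h at 27 °C and assayed 48 h after plating. PBS wash, then 30 min with forskolin plus compound. 14-s YFP read (ex 500, em 535 nm) around iodide injection (100 mM final). Initial slope dF/dt extrapolated by exponential fit of final 10 s. Dose–response Hill fit gave apparent Kd and maximal effect.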

Row | Structure (SMILES) | Activity
1 | CC1=C(C(=O)OCc2ccccc2)C(c2cc(-c3ccccc3)cs2)C(C(=O)OCc2ccccc2)=C(C)N1 | Active
2 | CC1=C(C(=O)OCc2ccccc2)C(c2sccc2C)C(C(=O)OCc2ccccc2)=C(C)N1 | Active
3 | COC(=O)C1=C(C)NC(C)=C(C(=O)OC)C1c1ccc([N+](=O)[O-])s1 | Active
4 | C=CCOC(=O)C1=C(C)NC(C)=C(C(=O)OCC=C)C1c1cc(-c2ccccc2)cs1 | Active
5 | COC(=O)C1=C(C)NC(C)=C(C(=O)OC)C1c1ccc(C)s1 | Active
6 | COC(=O)C1=C(C)NC(C)=C(C(=O)OC)C1c1ccc(C)o1 | Active
7 | COC(=O)C1=C(C)NC(C)=C(C(=O)OC)C1c1sccc1C | inactive
8 | C=CCOC(=O)C1=C(C)NC(C)=C(C(=O)OCC=C)C1c1sccc1C | Active
9 | C=CCOC(=O)C1=C(C)NC(C)=C(C(=O)OCC=C)C1c1sccc1SCC(=O)OC | Active
10 | COC(=O)CSc1ccsc1C1C(C(=O)OCc2ccccc2)=C(C)NC(C)=C1C(=O)OCc1ccccc1 | Active

molecular target: Voltage-gated L-type calcium channel (Rattus norvegicus, UniProt P22002+Q02485+P27732); experiment: Inhibition of L-VDCC in rat H9C2 cells assessed as effect on calcium level by Fluo-4 fluorescence assay; format: cell-based

Row | inhibition (INH) | Structure (SMILES)
11 | Active | C=CCOC(=O)C1=C(C)NC(C)=C(C(=O)OCC)C1c1sccc1SCC(=O)OC (stereo unspecified)
12 | Active | CCOC(=O)C1=C(C)NC(C)=C(C(=O)OCc2ccccc2)C1c1sccc1C (stereo unspecified)
13 | Not Active | COC(=O)C1=C(C)NC(C)=C(C(=O)OC)C1c1cccs1
14 | Active | CCOC(=O)C1=C(C)NC(C)=C(C(=O)OCc2ccccc2)C1c1sccc1SCC(=O)OC (stereo unspecified)
15 | Not Active | COC(=O)C1=C(C)NC(C)=C(C(=O)OC)C1c1ccc(C)s1
16 | Not Active | COC(=O)C1=C(C)NC(C)=C(C(=O)OC)C1c1ccc(C)o1
17 | Active | C=CCOC(=O)C1=C(C)NC(C)=C(C(=O)OCC)C1c1sccc1C (stereo unspecified)

test system: not listed separately; experiment: Binding affinity to CFTR deltaF508 mutant expressed in FRT cells coexpressing halide sensitive YFP-H148Q/I152L mutant protein by iodide influx assay; format: cell-based; method in brief: as §1

Row | Structure (SMILES) | Kd [µM] | pKd
18 | CC1=C(C(=O)OCc2ccccc2)C(c2cc(-c3ccccc3)cs2)C(C(=O)OCc2ccccc2)=C(C)N1 | 16.5 | 4.8
19 | CC1=C(C(=O)OCc2ccccc2)C(c2sccc2C)C(C(=O)OCc2ccccc2)=C(C)N1 | 0.7 | 6.15
20 | C=CCOC(=O)C1=C(C)NC(C)=C(C(=O)OCC)C1c1sccc1SCC(=O)OC (stereo unspecified) | 1.9 | 5.72
21 | CCOC(=O)C1=C(C)NC(C)=C(C(=O)OCC)C1c1sccc1C | 5.7 | 5.24
22 | CCOC(=O)C1=C(C)NC(C)=C(C(=O)OCc2ccccc2)C1c1sccc1C (stereo unspecified) | 0.5 | 6.3
23 | COC(=O)C1=C(C)NC(C)=C(C(=O)OC)C1c1ccc([N+](=O)[O-])s1 | 8.3 | 
24 | COC(=O)C1=C(C)NC(C)=C(C(=O)OC)C1c1cccs1 | 9.5 | 5.02
25 | CCOC(=O)C1=C(C)NC(C)=C(C(=O)OCc2ccccc2)C1c1sccc1SCC(=O)OC (stereo unspecified) | 0.3 | 6.52
26 | C=CCOC(=O)C1=C(C)NC(C)=C(C(=O)OCC=C)C1c1cc(-c2ccccc2)cs1 | 1.5 | 5.82
27 | COC(=O)C1=C(C)NC(C)=C(C(=O)OC)C1c1ccc(C)s1 | 6 | 5.22
28 | CC1=C(C(=O)OCc2ccccc2)C(c2ccc([N+](=O)[O-])s2)C(C(=O)OCc2ccccc2)=C(C)N1 | 13.1 | 4.88
29 | O=c1c(-c2ccc(O)cc2)coc2cc(O)cc(O)c12 [GENISTEIN] | 16.7 | 
30 | COC(=O)C1=C(C)NC(C)=C(C(=O)OC)C1c1ccc(C)o1 | 6 | 5.22
31 | COC(=O)C1=C(C)NC(C)=C(C(=O)OC)C1c1sccc1C | 3.1 | 5.51
32 | C=CCOC(=O)C1=C(C)NC(C)=C(C(=O)OCC=C)C1c1sccc1C | 1 | 6
33 | C=CCOC(=O)C1=C(C)NC(C)=C(C(=O)OCC=C)C1c1ccc([N+](=O)[O-])s1 | 3.8 | 
34 | C=CCOC(=O)C1=C(C)NC(C)=C(C(=O)OCC)C1c1sccc1C (stereo unspecified) | 0.3 | 6.52
35 | C=CCOC(=O)C1=C(C)NC(C)=C(C(=O)OCC=C)C1c1sccc1SCC(=O)OC | 1.3 | 5.89
36 | COC(=O)CSc1ccsc1C1C(C(=O)OCc2ccccc2)=C(C)NC(C)=C1C(=O)OCc1ccccc1 | 0.3 | 
